Assay [1] concerns the target T1, Tyrosine-protein phosphatase non-receptor type 1 (Homo sapiens, UniProt P18031).
T1 sequence (P18031 whole entry): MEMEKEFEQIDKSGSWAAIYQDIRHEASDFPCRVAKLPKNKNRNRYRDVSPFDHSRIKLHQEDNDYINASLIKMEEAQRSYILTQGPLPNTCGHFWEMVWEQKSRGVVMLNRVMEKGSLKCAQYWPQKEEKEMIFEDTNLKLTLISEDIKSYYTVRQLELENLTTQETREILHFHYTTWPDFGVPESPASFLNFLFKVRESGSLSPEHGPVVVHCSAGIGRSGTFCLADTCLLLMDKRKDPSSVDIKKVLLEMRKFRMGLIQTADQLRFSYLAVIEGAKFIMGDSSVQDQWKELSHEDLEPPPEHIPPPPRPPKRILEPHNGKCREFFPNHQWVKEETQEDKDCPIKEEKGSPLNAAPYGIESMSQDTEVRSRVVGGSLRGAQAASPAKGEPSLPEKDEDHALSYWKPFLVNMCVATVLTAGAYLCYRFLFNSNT
Put plainly: Inhibition of recombinant human PTP1B (1 to 322 residues) expressed in Escherichia coli using pNPP as substrate by Dixon plot analysis. A digest of the protocol:
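Initial velocity with pNPP was recorded over a range of inhibitor concentrations in 25 mM Tris-HCl (pH 7.5) buffer with EDTA, b-mercaptoethanol and DTT at 37 °C, read at 405 nm. Data were fitted by nonlinear regression, and inhibition constants were taken from Dixon plots.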

Assay [2] addresses T1, Tyrosine-protein phosphatase non-receptor type 1. Put plainly: Inhibition of recombinant human PTP1B (1 to 322 residues) expressed in Escherichia coli using pNPP as substrate incubated for 10 mins measured for 30 mins by spectrometric analysis. A digest of the protocol: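 Enzyme (1 mg/mL stock) was mixed with sample in DMSO and 4 mM pNPP stock in 25 mM Tris-HCl pH 7.5, 1 mM EDTA, 2 mM b-mercaptoethanol and 1 mM DTT.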

Assay [3] has the same target. Briefly: Inhibition of recombinant human PTP1B (1 to 322 residues) expressed in Escherichia coli using pNPP as substrate preincubated for 60 mins followed by substrate addition measured at 30 secs interval for 10 mins by UV-spectrophotmetric method. The settings on record: read-out: Ki(app). A digest of the protocol: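 Activity was read continuously by UV spectrophotometry for 10 min, giving progress curves of 20 points at 30 s intervals. Fixed substrate and several inhibitor levels were used, and any lag was excluded. vi, vs and Kobs were obtained by fitting the progress curves.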

`CC(C)=CCC/C(C)=C/Cc1c(O)c(CC=C(C)C)c2c(c1O)C(=O)C1=C[C@@H]3C[C@H]4C(C)(C)O[C@@](C/C=C(/C)C(=O)O)(C3=O)[C@@]14O2` [GAMBOGENIC ACID]: the Ki in assay [1] turned out to be 1.21 µM. In assay [2], the IC50 came to 3.47 µM.

`CC(C)=CCc1c2c(c(O)c3c1O[C@]14C(=C[C@@H]5C[C@H]1C(C)(C)O[C@@]4(CC=C(C)C)C5=O)C3=O)C=CC(C)(C)O2`: the IC50 in assay [2] is above 200 µM.

Regarding `CO[C@@H]1C2C(=O)c3c(O)c4c(c(CC=C(C)C)c3O[C@@]23[C@H]2C[C@@H]1C(=O)[C@]3(C/C=C(/C)C(=O)O)OC2(C)C)OC(C)(C)C=C4` (stereo partly specified), the Ki in assay [1] came out at 1.75 µM. Besides, the IC50 in assay [2] was determined as 4.44 µM.

In the case of `CC(C)=CCc1c2c(c(O)c3c1O[C@]14C(=C[C@@H]5C[C@H]1C(C)(C)O[C@@]4(/C=C(/C)CO)C5=O)C3=O)C=CC(C)(C)O2`, in assay [1], the Ki stood at 29.3 µM. Also, the half-inhibitory concentration (IC50) in assay [2] was found to be 70.2 µM.

In the case of `COC1=C2C(=O)c3c(O)c4c(c(CC=C(C)C)c3O[C@@]23[C@H]2C[C@@H]1C(=O)[C@]3(CC=C(C)C)OC2(C)C)O[C@](C)(CCC=C(C)C)C=C4`, in assay [1], the Ki is 4.38 µM. In assay [2], the IC50 was 12.8 µM.

Turning to `CC(C)=CCC[C@]1(C)C=Cc2c(O)c3c(c(CC=C(C)C)c2O1)O[C@]12C(=C[C@@H]4C[C@H]1C(C)(C)O[C@@]2(C/C=C(/C)C(=O)O)C4=O)C3=O` [GAMBOGIC ACID], the Ki in assay [1] stood at 0.19 µM; in assay [3], 0.499 µM. In addition, the half-inhibitory concentration (IC50) in assay [2] worked out at 0.47 µM.

On to `CO[C@@H]1C2C(=O)c3c(O)c4c(c(CC=C(C)C)c3O[C@@]23[C@H]2C[C@@H]1C(=O)[C@]3(C/C=C(/C)C(=O)O)OC2(C)C)O[C@](C)(CCC=C(C)C)C=C4` (stereo partly specified), for which the Ki in assay [1] stood at 0.3 µM. The IC50 in assay [2] amounted to 0.74 µM.

As to `CO[C@@H]1C2C(=O)c3c(O)c(C/C=C(\C)CCC=C(C)C)c(O)c(CC=C(C)C)c3O[C@@]23[C@H]2C[C@@H]1C(=O)[C@]3(C/C=C(/C)C(=O)O)OC2(C)C` (stereo partly specified), in assay [1], the Ki came to 0.39 µM. The IC50 in assay [2] was determined as 0.93 µM.

As usually defined, the IC50 is the concentration at which inhibition is half-maximal.
